High-throughput results (PubChem)
The sample as a whole holds a higher share of hits than the screen did.
INS promoter act = TRM-6 insulin promoter activation. AID 1296. TRM-6 cells, insulin promoter eGFP reporter, imaging; plate-scaled: unstimulated 0, stimulated control 100. activation, % at 2 µM. hit rate 0.81% among 130,000;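 active means activation at 2 µM above a set limit, confirmed on inspection of the cell images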;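 further: share of cells whose green reporter signal exceeds an intensity cutoff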
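System: human fetal islet-derived TRM-6 cells with tamoxifen-inducible insulin promoter–eGFP reporter; input: seeding density of 1,000 cells per well; buffer or medium: Low-glucose (5.5 mM) medium with tamoxifen; incubation: compound exposure 48 h, 37 °C; measured by: high-content imaging of fixed cells with Hoechst nuclear stain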
* = called active by the depositor; [ ] = another dose, or the depositor's remark.

SMILES	INS promoter act
CCOc1ccc(S(=O)(=O)N2CCN(c3ccccc3F)CC2)c2cccnc12	121
O=C(CCCNS(=O)(=O)c1ccc(Cl)c(Cl)c1)NCCc1ccccn1	7
CCc1ccc(NC(=O)c2noc3c2CCC3)cc1	8
Cc1ccccc1C(=O)Nc1ccccc1-n1cccc1	1
O=C1C2C3C=CC(C3)C2C(=O)N1/N=C/c1cn(Cc2ccccc2)c2ccccc12 (stereo not drawn)	-5
Cc1c(NC(=O)C(C)OC(=O)c2ccc([N+](=O)[O-])s2)c(=O)n(-c2ccccc2)n1C (stereo not drawn)	136
C=CCN(CC=C)C(=O)Nc1ccc2nc(C)sc2c1	0
CCOC(=O)C1=C(CSc2n[nH]c(N)n2)NC(=O)NC1C (stereo not drawn)	-6
C/C(=N\NS(=O)(=O)c1ccc(Cl)cc1)c1ccc(O)cc1	3
CC1=NN(c2ccccc2)C(=O)/C1=C\N1CC(C)OC(C)C1 (stereo not drawn)	-3
COc1ccc(S(=O)(=O)N2CCN(CC(=O)Nc3cccc(F)c3)CC2)cc1	-3
CCN(CC)C1=CC2=CC(=C(C#N)C#N)CCC2CC1 (stereo not drawn)	525*
C=CCn1c(CNC(=O)c2ccco2)nnc1SCC(=O)c1ccccc1	255*
O=C(O)C1=C(C(=O)N2CCN(C(=O)c3ccco3)CC2)CCCC1	6
Cc1ccc(C2C(C#N)=C(N)Oc3n[nH]c(-c4cccs4)c32)s1 (stereo not drawn)	9
CN(C)C(=O)c1ccc(COc2ccccc2Br)o1	421*
Nc1nc(N2CCN(c3ccc(F)cc3)CC2)n[nH]1	-3
CCC(C)N(CC(=O)Nc1cccc(C)c1C)C(=O)CCl (stereo not drawn)	-100
CC(C)CC(C(=O)NC(C)(C)C)N(CC1CCCO1)C(=O)c1snc(C(N)=O)c1N (stereo not drawn)	133
Cc1cccc(-c2nc(CN3CCCC(C(=O)NC4CCC(C)CC4)C3)c(C)o2)c1 (stereo not drawn)	136*
O=C(CCC(=O)N1CCc2ccccc21)N1CCc2ccccc21	569*
Cc1ccc(-c2nnc(Sc3nc4ccccc4o3)c3ccccc23)cc1	590*
CC(=O)N1C2CCCCC2S[C@H]2CCCCC21 (stereo partly drawn)	200*
Cc1cc(C)nc(NC(=O)CSc2nc3ccccc3s2)n1	-4
CCOC(=O)N1CCN(C2OC(=O)c3ccccc32)CC1 (stereo not drawn)	459*
SMILES	INS promoter act
C=CCn1c(CNC(=O)c2ccccc2C)nnc1SCC(=O)NC1CCCC1	305
CCCCC(=O)N(CCOC)c1nnc(-c2ccc(OC)cc2)s1	3
NC(=O)CSc1nnc(COc2ccccc2)n1CCc1ccccc1	-6
Cc1ccccc1NC(=O)c1c(Cl)nc(C)c(Cl)c1C	156
O=C(CCCN1C(=O)c2ccccc2C1=O)NCc1ccco1	239
Nc1nonc1C(=O)OCC(=O)c1ccc(Cl)cc1	0
CCC(=O)c1c[nH]c(C(=O)NCCCn2ccnc2)c1	-4
Cc1ccc(C)n1-c1ccc(N2CCOCC2)nc1	381
COc1ccc(NS(=O)(=O)c2cccc(-c3n[nH]c(=S)n3Cc3ccccc3)c2)cc1	117
COc1cc(CN(C(=S)NCC(=O)NC2CCCC2)C2CCCC2)cc(OC)c1OC	-7
OC1(c2ccc(OC(F)F)cc2)CSC(=Nc2cccnc2)N1C1CC1 (stereo not drawn)	9
Cc1cccc2nc(-c3ccccc3)nc(N3CCC(O)(c4ccc(Cl)cc4)CC3)c12	454*
O=C(Nc1ccc(S(=O)(=O)N2CCCCC2)cc1)c1ccc(CN2CCc3ccccc3C2)cc1	3
O=C(NCc1ccccc1C(F)(F)F)C12CN(Cc3ccccc3)CC1C(c1ccc([N+](=O)[O-])cc1)=NO2 (stereo not drawn)	-5
COc1ccc2c(C)cc(SCC(=O)Nc3ccc(Cl)cn3)nc2c1	7
O=C(NCCc1ccccc1)C(=O)Nc1ccc2c(c1)OCCO2	-8
O=C(c1ccccn1)N(CC1CCCO1)C1(C(=O)NC2CCCCC2)CCCCC1 (stereo not drawn)	7
COc1ccc(C(=O)NCCn2ccc3ccccc32)c(OC)c1	-3
Cc1cc(C)n(-c2nc3ccccc3nc2N2CCN(C(=O)c3ccc(Cl)cc3)CC2)n1	-5
COc1ccc(Br)cc1C(=O)Nc1nnn(C)n1	0
CC1CCCC(C)N1C(=O)C1CCCCC1 (stereo not drawn)	-7
Cc1nc2cc(C(=O)N3CCc4ccccc43)ccc2n1-c1ccc(F)c(F)c1	9
O=[N+]([O-])c1ccc(N2N=C(c3ccco3)CC2c2ccccc2)cc1 (stereo not drawn)	106
COc1ccc(-c2nnn(CC(=O)NCc3ccccc3)n2)cc1OC	277
CCOC(=O)c1cc2sccc2n1CC(=O)N1CCCc2ccccc21	9
SMILES	INS promoter act
O=C(COc1ccc(F)cc1)Nc1ccc(-n2cnnn2)cc1	-3
CCOc1ccccc1-n1c(SCC(N)=O)nnc1-c1ccccc1	154*
COCCNC(=O)CCc1nnc(C2(c3ccc(Cl)cc3)CCC2)o1	5
O=C(CSc1ncn(-c2ccccc2)n1)Nc1nccs1	-8
Cc1ccc(C2C3CSCC=C3C(C#N)=C(N)C2(C#N)C#N)cc1 (stereo not drawn)	-4
Cc1cc(NC(=O)c2cnn3c(C(F)F)cc(-c4ccccc4)nc23)no1	9
COc1ccc(N2C(=O)CC(Nc3cccc(C(C)=O)c3)C2=O)cc1OC (stereo not drawn)	1
CC(=O)N1C(=S)NC(=O)/C1=C1/C(=O)N(CC(=O)Nc2cccc(C)c2)c2ccccc21	108*
COc1ccc(NC(=S)NCCSc2ccc(Cl)cc2)c(OC)c1	-9
Cn1c(=O)c2c(SCCN3CCOCC3)nc(C3CCCC3)nc2n(C)c1=O	-9
Cc1ccc(C(C(=O)NC2CCCC2)N(Cc2ccco2)C(=O)CCC(=O)Nc2cc(C)on2)cc1 (stereo not drawn)	810*
Cn1c(=S)n(/N=C/c2ccc3c(c2)OCO3)c2ccccc21	-8
COc1cccc(NC(=O)CN(c2cccc(F)c2)S(C)(=O)=O)c1	444*
COc1ccc(/C=N/NC(=O)C(O)(c2ccccc2)c2ccccc2)cc1OC	7
CCCOc1ccc2c3c(c(=O)oc2c1OCCC)CCCC3	0
CC(=O)N1CCc2cc(S(=O)(=O)CCC(=O)N3CCN(C(=O)c4ccco4)CC3)ccc21	6
O=C(CP(=O)(c1ccccc1)c1ccccc1)Nn1cnnc1	-7
Cc1ccc2cc(CN(CC3CCCO3)C(=S)Nc3ccccc3)c(=O)[nH]c2c1C (stereo not drawn)	0
COCCN1CCN(c2cc(-c3ccccc3)nc3cc(-c4cccc(F)c4)nn23)CC1	-7
O=C(Cc1ccc(Br)cc1)N1CCN(c2ccccc2)CC1	467*
CC1CC(OCC(O)CN2CCN(Cc3ccccc3)CC2)CC(C)(C)C1 (stereo not drawn)	100
Cc1cccc(NC(=S)NNC(=O)CC(C)O)c1C (stereo not drawn)	0
O=C(Nc1cc(Cl)cc(Cl)c1)c1cccc(OC(F)F)c1	4
COc1ccc(N2C(=O)CC(SCC(=O)O)C2=O)cc1 (stereo not drawn)	438*
Cc1cc(=O)oc(C)c1C(=O)NCc1c(F)cc(F)cc1F	136*
Cc1ccc(S(=O)(=O)Nc2c(C)n(C)n(-c3ccccc3)c2=O)cc1C(=O)NCc1ccccn1	143*
